Bioassay records as filed in PubChem BioAssay.
Rows were chosen to be rich in hits. Some 1.8% of all compounds tested hit in one or more screens of this group.
CHRM5 agonist – CHRM5 agonism in calcium assay; CHO-K1 hM5 cells, Fluo-8 calcium fluorescence; 0% DMSO wells, 100% maximal acetylcholine response; AID 624037; activation, % at 3 µM; 360,000 tested, 0.19% active;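 active means activation above the run's mean over test compounds plus 3 SD, cut at about 23% in these data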;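 further: signal is peak over basal fluorescence ratio across the kinetic read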
CHRM4 antagonist – blocks acetylcholine activation of human M4 receptor. P08173. CHO-hM4 cells, ACh EC80, Fluo-8 calcium fluorescence. inhibition, % at 3 µM. 360,000 tested, 0.73% active;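 active means inhibition above its plate's cutoff, the mean inhibition of sample wells plus 3 SD, cut at about 27% in these data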;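 further: 0% = acetylcholine EC80 with DMSO and 100% = DMSO without agonist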
Target sequence (P08173 whole entry, looked up): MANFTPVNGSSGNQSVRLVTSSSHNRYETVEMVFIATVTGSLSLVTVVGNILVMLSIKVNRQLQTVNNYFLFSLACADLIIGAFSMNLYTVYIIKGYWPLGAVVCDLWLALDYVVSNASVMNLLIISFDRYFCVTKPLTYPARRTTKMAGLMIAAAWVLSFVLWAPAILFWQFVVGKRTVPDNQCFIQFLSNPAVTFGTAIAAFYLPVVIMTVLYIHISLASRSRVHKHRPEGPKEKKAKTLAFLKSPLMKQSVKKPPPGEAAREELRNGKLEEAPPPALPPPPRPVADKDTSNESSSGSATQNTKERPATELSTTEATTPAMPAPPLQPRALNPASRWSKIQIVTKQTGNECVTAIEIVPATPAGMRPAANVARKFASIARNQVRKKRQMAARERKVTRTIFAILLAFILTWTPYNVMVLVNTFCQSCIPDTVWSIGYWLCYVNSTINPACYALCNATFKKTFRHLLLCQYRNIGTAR
CHRM4 agonist – CHRM4 agonism in calcium assay | P08173 | CHO-K1 hM4/Gqi5, Fluo-8 calcium fluorescence; vehicle 0%, full acetylcholine response 100% | activation, % at 3 µM | 360,000 tested, 0.14% active | AID 624127;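 active means activation above the run mean over all test wells plus 3 SD, cut at about 32% in these data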;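 further: peak over basal fluorescence ratio per well then scaled between controls; 0% = DMSO wells and 100% = acetylcholine at EC100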
CHRM4 PAM – positive allosteric modulators of human muscarinic M4 receptor; P08173; CHO-K1 hM4/Gqi5, Fluo-8 calcium fluorescence, ACh EC20; 0% = ACh EC20, 100% = maximal ACh; activation, % at 3 µM; 360,000 tested, 0.4% active; AID 624126;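 active means activation above its plate's cutoff, the mean activation of sample wells plus 3 SD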
M5 antag – blocks acetylcholine activation of human M5 receptor. P08912. CHO-hM5 cells, Fluo-8 calcium fluorescence, ACh EC80. 360,000 tested, 0.59% active. inhibition, % at 3 µM;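 active means inhibition above a per-plate cutoff, the mean of that plate's test compounds plus 3 SD, cut at about 27% in these data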;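 further: 0% = acetylcholine EC80 with DMSO and 100% = DMSO without agonist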
M5 PAM – potentiates acetylcholine response at human M5 receptor; P08912; CHO-K1 hM5, Fluo-8 calcium, ACh EC20 PAM; 0% = ACh EC20, 100% = ACh EC100; activation, % at 3 µM; 360,000 tested, 0.3% active; AID 624038;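 active means activation above the run cutoff, the mean activation of all test compounds plus 3 SD, cut at about 18% in these data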
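System – CHO-K1 hM5 cells · Compound – 3 µM, single dose · Incubation – compound preincubation 140 s before EC20 acetylcholine addition · Technique – Fluo-8 calcium fluorescence · Measure – Max/basal fluorescence ratio as % of EC20–EC100 ACh window · Benchmarks – low control EC20 acetylcholine (0%), high control EC100 acetylcholine (100%) · Replication – singlicate, one well per test compound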
Starred values were filed as active, the others as inactive.

SMILES	CHRM5 agonist	CHRM4 antagonist	CHRM4 agonist	CHRM4 PAM	M5 antag	M5 PAM
CCOC(=O)CSc1ncnc2c1sc1nc(N3CCOCC3)c3c(c12)CCCC3	0.4	-4.9	0.3	27.7*	-8.7	-0.3
CCN(C(=O)CC(C)C)c1nnc(Cn2nnc3ccccc32)s1	5.2	-3.4	8.5	-7.3	1.7	-11.6
CCCN1C(=O)/C(=C/c2ccc(N3CCOCC3)cc2)NC1=S	15.5	10.6	23.4	-8.6	18.9	-14.2
COc1cc(C=O)cc(Cl)c1OC(=O)N1CCOCC1	1.3	4.8	14.8	-15.1	18.8	-17.2
COC(=O)c1c(-c2ccc(OC)c(OC)c2)csc1N	-3.4	-18.1	3.7	7.5	-4.3	43.7*
COc1cccc(CN(C)C(=O)COc2cccc3c2OC(C)(C)C3)c1OC	2.1	-8.4	5.3	21.7*	-4.3	-4.2
COc1ccc(NC(=O)Nc2cc(C)cc(C)c2)cn1	-0.4	3.7	5.3	-2.2	15.6	-10.4
CN(C)CC#CCOC(c1ccccc1)c1ccccc1	-16.9	27.2*	-0.1	-23.6	26.3	-34.8
Cc1cc(C)cc(N(CCC(=O)Nc2nnc(C3CC3)s2)S(=O)(=O)c2ccc(Cl)cc2)c1	1.3	1.1	-0.5	20.6*	3.9	1.8
Cc1cc(C)c(Nc2ncnc(N)n2)c(C)c1	-2.8	100.2*	-1.6	-73.5	4.8	4.3
COCCC(=O)N1CCC(Oc2ccc(C(=O)NCCSC)cc2)CC1	11.3	7.0	-0.7	-3.9	-12.1	10.9
CC(=O)c1ccc(N2CCN(CC(O)COC(c3ccccc3)c3ccccc3)CC2)cc1 (centres undefined)	-7.5	40.5*	6.1	-22.5	16.9	-15.4
COc1ccc(CNC(=O)[C@H](Cc2ccccc2)NC(=O)C2CCNCC2)cc1	-5.7	-1.5	0.3	1.5	10.8	-0.9
Cc1nn(-c2ccccc2)c(C)c1NC(=O)COC(=O)c1cc(Br)ccc1O	4.5	30.7*	20.3	-3.0	21.6	-23.7
COC(=O)C1=CN(c2ccccc2OC)C(N)=C(C#N)C1c1cccc([N+](=O)[O-])c1 (centres undefined)	-0.2	-0.5	2.5	-3.9	5.7	-4.3
Cc1cc(C)n(C(=O)c2c([N+](=O)[O-])c(C)nn2C)n1	-0.5	8.8	-0.6	-8.4	11.8	-3.0
CCOC(=O)C1CCN(C(=O)c2ccc(OC3CCN(C(=O)COC)CC3)cc2)CC1	-4.5	-5.2	1.1	19.9*	-15.8	5.7
c1ccc(COc2ccc(CNCc3cccs3)cc2)cc1	-9.8	32.9*	6.6	-26.9	4.6	-10.0
CC(C)(C)n1cnc2cc(NCc3ccc(Br)cc3)ccc21	-4.0	-1.2	2.8	-3.2	27.3*	-6.4
CCC/C(O)=C1\C(=O)CC(C)(C)CC1=Nc1ccc(OC)cc1	-1.1	0.0	-1.7	-2.5	3.8	6.3
Cc1ccccc1Cn1nnc(C(=O)Nc2ccc3c(c2)OCCO3)c1N	6.6	-7.7	4.2	-4.3	2.9	6.9
CC(=O)Nc1c(Cl)c2c(c(Cl)c1Br)-c1ccc(Cl)cc1C2	-0.4	-10.8	1.0	4.8	20.2	1.4
COC(=O)C1=C(C)NC2=C(C(=O)CC(C)(C)C2)C1c1ccccn1 (centres undefined)	-0.7	-9.4	1.3	12.6	0.6	4.2
CCCOc1ccc(CNC(=O)Cc2cccs2)cc1	-0.9	3.0	12.1	-7.5	9.3	-8.7
CC#CC[N+](C)(C)CCCCCCCCCCCC	-11.4	26.6*	0.0	-19.5	13.3	-21.6
SMILES	CHRM5 agonist	CHRM4 antagonist	CHRM4 agonist	CHRM4 PAM	M5 antag	M5 PAM
CCN(CC)c1ccc(-c2sc(Nc3ccccc3)n[n+]2-c2ccc(F)cc2)cc1	20.1	-4.3	22.4	-5.5	25.7	-10.7
Nc1ccc(N2CCCCC2)c(Cl)c1	-2.5	0.3	0.0	-2.9	-10.1	2.4
O=C1NC[C@H](c2ccccc2)OC(=O)[C@@H](Cc2ccc(F)cc2)C/C=C\C[C@H]1CC(=O)N(CCO)Cc1ccccc1	8.2	33.5*	36.0*	-11.1	16.9	-36.9
O=C(Nc1ccncc1)C1CCN(S(=O)(=O)c2ccccc2C(F)(F)F)CC1	2.7	-18.8	21.8	-3.4	-6.0	-13.6
COC(=O)c1sccc1NC(=O)Nc1ccc(Cl)c(Cl)c1	-0.7	27.6*	3.9	-18.8	17.4	-12.1
C/C(=N\Nc1nc2ccccc2s1)c1ccc(Br)s1	-0.9	2.1	-0.9	-7.7	9.5	-5.4
O=C(COc1cc(F)ccc1[N+](=O)[O-])Nc1ccc(N2CCCCC2)cc1	-3.3	-3.0	1.4	-1.3	-1.0	1.8
COc1cccc(NC(=O)NC2CCN(Cc3nnnn3Cc3ccc4c(c3)OCO4)CC2)c1	-5.0	4.4	0.7	-4.0	8.9	-1.9
C=CCNC(=S)Nc1ccc(OC(F)F)c(Cl)c1	2.5	15.4	18.8	-5.2	28.6*	-13.7
COc1ccc(C(c2nnnn2C(C)(C)C)N2CCN(C/C=C/c3ccccc3)CC2)cc1 (centres undefined)	-7.8	4.2	0.8	-9.4	15.7	-22.1
CC(=O)Nc1ccc(Nc2ncnc3c2cnn3-c2ccccc2)cc1	-0.8	28.4*	5.8	20.7	4.6	0.4
O=C1NC2(CCCCCC2)N=C1c1ccc(Br)cc1	4.4	35.1*	-0.3	16.6	-8.9	3.3
CCOC(=O)C1CCCN(CC(=O)c2ccc(F)cc2)C1 (centres undefined)	26.8*	1.7	15.1	-11.9	18.3	-21.6
COc1cc2c(cc1OC)N1C(=O)CC(OCC(=O)O)C3C4CC5(CCN5C(=O)C4=O)C2C31 (centres undefined)	-2.9	-3.1	0.8	5.7	7.8	0.7
O=C(CN(C(=O)CNC(=O)c1ccco1)c1ccc(F)cc1)NC1CCCC1	0.9	-10.7	2.1	10.3	0.8	12.4
COc1cc2ncnc(NCc3ccccc3)c2cc1OC	-3.5	-0.4	1.8	2.0	11.5	-4.0
COc1ccccc1N1CCN(c2nc(-c3ccccc3)cc(C(F)(F)F)n2)CC1	-0.7	-4.4	1.2	9.9	-20.2	26.8*
OC(CCN1CCCC1)(c1ccccc1)C1CCCCC1 (centres undefined)	-1.9	98.6*	1.3	-16.7	98.8*	-19.5
